Lipid droplet = inhibitors of hepatocyte lipid droplet formation, primary screen, imaging, high-throughput imaging, BODIPY stain; AML12 mouse hepatocytes, oleate lipid droplets; inhibition, % at 6.5 µM; 240,000 compounds, 0.4% hits; AID 1656, 2009;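 active = lipid droplet intensity inhibited by at least 50%, with more than 500 cells counted; inconclusive = wells with under 300 cells, treated as cytotoxic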
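Material: mouse AML12 hepatocyte cell line, fixed after treatment; Timing: compound with oleate, overnight; Technique: high-content imaging of BODIPY-stained droplets and DAPI nuclei; Probe or stimulus: oleate, 100 µM final; Dosing: compound at 6.5 µM only.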
GRIN3A LBD mod = binders of NR3A ligand-binding domain, primary screen, biophysical, differential scanning fluorimetry, uHTS; Glutamate receptor ionotropic, NMDA 3A (GRIN3A) ligand-binding domain; NR3A LBD differential scanning fluorimetry, Tm shift; 0% = protein alone, 100% = glycine-bound protein; Tm shift relative to glycine control, % at 25 µM; 340,000 compounds, 2.5% hits; AID 1259313, 2017;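 active = melting temperature shift of at least 10% of the positive control shift, at one fixed dose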
GC-A act = GC-A stimulated cGMP production enhancers – HEK293 GC-A cells, cGMP TR-FRET, EC30 ANP, primary screen; Atrial natriuretic peptide receptor 1 (Homo sapiens), P16066; 0% at EC30 ANP, 100% saturating ANP; activation, % at 10 µM; 370,000 compounds, 0.14% hits; AID 1671463, 2021; in the data active = activation above about 40%
Target sequence (P16066 whole entry, looked up): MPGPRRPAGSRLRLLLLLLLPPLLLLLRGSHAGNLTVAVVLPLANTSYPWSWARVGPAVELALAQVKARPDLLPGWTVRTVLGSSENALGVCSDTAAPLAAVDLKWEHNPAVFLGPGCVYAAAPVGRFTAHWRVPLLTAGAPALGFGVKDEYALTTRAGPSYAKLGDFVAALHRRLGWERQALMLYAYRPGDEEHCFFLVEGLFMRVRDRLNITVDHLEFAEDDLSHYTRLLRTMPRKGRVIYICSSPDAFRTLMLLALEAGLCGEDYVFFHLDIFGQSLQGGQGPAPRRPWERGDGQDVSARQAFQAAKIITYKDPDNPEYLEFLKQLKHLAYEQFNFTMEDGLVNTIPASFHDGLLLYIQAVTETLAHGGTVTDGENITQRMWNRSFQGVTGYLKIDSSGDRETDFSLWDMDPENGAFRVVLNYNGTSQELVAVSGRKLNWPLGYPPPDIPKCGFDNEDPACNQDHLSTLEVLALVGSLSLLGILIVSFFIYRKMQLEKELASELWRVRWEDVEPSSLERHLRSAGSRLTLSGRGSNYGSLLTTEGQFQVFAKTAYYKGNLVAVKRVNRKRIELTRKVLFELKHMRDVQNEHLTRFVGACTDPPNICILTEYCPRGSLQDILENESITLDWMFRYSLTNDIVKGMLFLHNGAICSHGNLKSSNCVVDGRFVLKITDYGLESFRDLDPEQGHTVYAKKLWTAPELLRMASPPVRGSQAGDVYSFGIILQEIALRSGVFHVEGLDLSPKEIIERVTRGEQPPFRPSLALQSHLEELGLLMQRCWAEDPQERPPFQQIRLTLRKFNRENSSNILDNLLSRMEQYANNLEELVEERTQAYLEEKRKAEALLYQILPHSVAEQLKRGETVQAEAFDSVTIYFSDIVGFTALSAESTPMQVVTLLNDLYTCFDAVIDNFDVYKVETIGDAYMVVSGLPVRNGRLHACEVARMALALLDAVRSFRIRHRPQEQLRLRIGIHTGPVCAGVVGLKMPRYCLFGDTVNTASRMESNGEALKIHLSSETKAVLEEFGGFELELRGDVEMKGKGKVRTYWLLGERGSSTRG
aDG glyco up = activators of alpha-DG glycosylation, primary screen, uHTS, Pro5-aDG cells, AlphaScreen; activation, % at 10 µM; alpha-DG glycosylation AlphaScreen (IIH6); 0% Pro5, 100% B10-LARGE cell signal; 360,000 compounds, 0.22% hits;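 active = activation of at least 8% versus controls, or a plate z-score of at least 8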;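 note: Pro5 are CHO cells carrying HIG-tagged alpha-DG that lacks glycosylation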
GASC-1 inh = inhibitors of GASC-1 histone demethylase, primary screen, biochemical, fluorescence, DELFIA europium. GST-JMJD2C(1-420) H3K9me3 demethylation. inhibition, % at 2.35 µM. 330,000 compounds, 0.069% hits. AID 2099, 2009;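 active = more than half of a compound's replicate wells show inhibition beyond 50%, single wells judged on their own value; inconclusive = some, but no more than half, of replicates pass 50% inhibition; inactive = no replicate passes 50% inhibition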;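 note: signal counts dimethyl H3K9 product captured on neutravidin plate; 0% = median of DMSO wells and 100% = 0.3 times that DMSO median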
GC-B act = human GC-B receptor activators, primary screen, HEK293 GC-B cells, cGMP TR-FRET, EC30 CNP. 370,000 compounds, 0.11% hits. Atrial natriuretic peptide receptor 2 (Homo sapiens), P20594. activation, % at 10 µM. 0% at EC30 CNP, 100% saturating CNP;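 active = activation at 10 µM reaching about 35% in either raw or pattern-adjusted values, limit read from the data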
Numbers without * were called inactive. Sampled rows, rich in hits. Any-hit rate of the full collection: about 3%.

For Cc1ccc(Nc2nnc(SCC(=O)c3ccc(O)cc3O)s2)cc1 the results were Lipid droplet -4, GRIN3A LBD mod 26*, GC-A act -6, aDG glyco up 0, GASC-1 inh 13 and GC-B act -2.
`COc1ccc(NC(=O)COc2ccc(S(=O)(=O)N3CCOCC3)cc2C)cc1OC` gave Lipid droplet -2, GRIN3A LBD mod 0, GC-A act -9, aDG glyco up 0, GASC-1 inh 10 and GC-B act -3.
For Cc1nc2c([nH]c3ccc(Br)cc32)s1 the results were Lipid droplet 0, GRIN3A LBD mod 15*, GC-A act -1, aDG glyco up 0, GASC-1 inh -22 and GC-B act -4.
CC(C)CNC(=O)c1cccc2c(-c3cccc(C(N)=O)c3)coc12 was read as GC-A act 20, aDG glyco up 1 and GC-B act 18.
Screening CNC(=O)c1ccc(NC(=O)Nc2ccccc2)cc1 returned Lipid droplet -4, GRIN3A LBD mod 26*, GC-A act 6, aDG glyco up 0, GASC-1 inh 5 and GC-B act 0.
For Oc1ccc2ccccc2c1/C=N/Nc1nnc(-c2ncc[nH]2)c2ccccc12 the results were Lipid droplet -44, GRIN3A LBD mod 21*, GC-A act 11, aDG glyco up 0, GASC-1 inh 4 and GC-B act 12.
`COc1ccccc1OCCCOc1c(C)cc(C)cc1Br` gave Lipid droplet -16, GRIN3A LBD mod 16*, GC-A act -4, aDG glyco up 0, GASC-1 inh 3 and GC-B act 2.
Screening Nc1nonc1-n1nnc(C(=O)N/N=C/c2cccc(Cl)c2)c1CN1CCCCCC1 returned GRIN3A LBD mod -1, GC-A act 2, aDG glyco up 0, GASC-1 inh -6 and GC-B act -1.
`CCCCN1C(=O)C(CC(=O)NC2CCCC2)CC(C(=O)N2CCCCCC2)=C1C` (stereo unspecified) gave GC-A act -1, aDG glyco up 0 and GC-B act -5.
For C[C@@H]1ON(C)[C@H]2C[C@H]3c4[nH]c5c(-c6ccccc6)cccc5c4CCN3C[C@@H]12 the results were GC-A act 0 and GC-B act -8.
`Cc1ccc(-c2nc(C3CCCN(S(=O)(=O)c4ccc(Cl)s4)C3)no2)cc1` (stereo unspecified) gave GC-A act -1 and GC-B act 0.
`CS(=O)(=O)c1ccccc1C(=O)Nc1cccc2ncccc12` gave Lipid droplet 1, GRIN3A LBD mod -1, GC-A act -1, aDG glyco up 0, GASC-1 inh 16 and GC-B act 6.
For CC1=NN(c2ccc(Cl)c(C(=O)O)c2)C(=O)C1 the results were Lipid droplet -1, GRIN3A LBD mod -4, GC-A act -2, aDG glyco up 0, GASC-1 inh 7 and GC-B act -1.
`CCOC(=O)c1[nH]c(C)c(CN(CCc2ccc(OC)c(OC)c2)C(=O)CCCC(=O)O)c1C` gave GRIN3A LBD mod 15*, GC-A act 0, aDG glyco up 0, GASC-1 inh -5 and GC-B act 9.
For c1ccc(-c2cc(-c3ccccc3)on2)cc1 the results were Lipid droplet 12, GRIN3A LBD mod 30*, GC-A act 13, aDG glyco up 0, GASC-1 inh 1 and GC-B act -8.
COc1ccc(C(N)=O)c(OCC(=O)Nc2cc(C)on2)c1 was read as GRIN3A LBD mod 15*, GC-A act 8, aDG glyco up 0, GASC-1 inh 3 and GC-B act 5.
Screening Cc1ccc(C(=O)NCC(=O)OCC(=O)c2cc(C)n(Cc3ccco3)c2C)cc1 returned Lipid droplet 11, GRIN3A LBD mod 0, GC-A act -2, aDG glyco up 0, GASC-1 inh -6 and GC-B act 2.
COc1cccc(CCNS(=O)(=O)c2c(C)n[nH]c2C)c1 was read as GC-A act 2 and GC-B act 6.
COC(=O)C[C@@H]1CC[C@H]2[C@@H](COc3ccc(NC(=O)c4ccc(Cl)cc4)cc3C(=O)N2C)O1 was read as GC-A act 4 and GC-B act 16.
Screening Nc1nc(SCC(=O)Nc2ccc([N+](=O)[O-])cc2)[nH]c(=O)c1NC(=O)c1ccc(Br)cc1 returned Lipid droplet 5, GRIN3A LBD mod 31*, GC-A act -3, aDG glyco up 0, GASC-1 inh -11 and GC-B act 10.
`CC(=O)c1cccc(NC(=O)c2cc(-c3cccs3)on2)c1` gave Lipid droplet 6, GRIN3A LBD mod 1, GC-A act 4, aDG glyco up 0, GASC-1 inh -17 and GC-B act -5.
O=C(N(c1ccccc1)c1ccccc1)N(c1ccccc1)c1ccccc1 was read as Lipid droplet 1, GRIN3A LBD mod -3, GC-A act -9, aDG glyco up 0, GASC-1 inh -7 and GC-B act -8.
For CCc1nnc2c(NCCc3ccc(OC)c(OC)c3)nc3ccccc3n12 the results were Lipid droplet -2, GRIN3A LBD mod -2, GC-A act 40*, aDG glyco up 0, GASC-1 inh -5 and GC-B act 53*.
Screening O=C(COC(=O)c1ccccc1Cc1ccccc1)Nc1ccc(SC(F)F)cc1 returned Lipid droplet -2, GRIN3A LBD mod 19*, GC-A act 0, aDG glyco up 1, GASC-1 inh 1 and GC-B act 3.
O=C(Nc1ccccc1)Nc1cccc(NC(=O)Nc2ccccc2)c1F was read as Lipid droplet -3, GRIN3A LBD mod 24*, GC-A act -7, aDG glyco up 0, GASC-1 inh 0 and GC-B act -2.
Screening COc1ccc(/C=N/NC(=S)N[C@H]2CC3CCC2C3)cc1 (stereo partly specified) returned Lipid droplet 2, GRIN3A LBD mod 26*, GC-A act 0, aDG glyco up 0, GASC-1 inh -1 and GC-B act -4.
For O=C(N/N=C/c1c(Cl)cccc1Cl)C(=O)NC1CC1 the results were Lipid droplet -4, GRIN3A LBD mod 10*, GC-A act 3, aDG glyco up 0, GASC-1 inh 2 and GC-B act 3.

Screening results as filed in PubChem BioAssay.
